The test system of experiment [1] is Mycobacterium tuberculosis. The experiment is described as follows: Antibacterial activity against Mycobacterium tuberculosis H37Rv ATCC 27294 after 14 days by microplate alamar blue assay. Type of experiment: functional. The following applies: H37Rv ATCC 27294, 336 h. In outline:
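Resazurin (Alamar blue) dye readout in 96-well format. Serially diluted compound added to a log-phase culture of M. tuberculosis H37Rv (ATCC 27294). MIC recorded in µg/ml.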
For orientation: Resazurin is reduced to fluorescent resorufin, in cell work by metabolically active cells.

The subject of experiment [2] is Mycobacterium tuberculosis. The experiment in a line: Inhibition of Mycobacterium tuberculosis DXR-catalyzed NADPH-dependent rearrangement and reduction of DXP to form MEP at 100 uM measured every 5 secs for 500 secs by spectrophotometric analysis. The essentials: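 Screened with inhibitor at 100 µM. Started by adding DXP, at 22 °C. A340 for NADPH read every 5 s over 500 s. Initial velocity from the linear slope, compared with the uninhibited reaction.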

Experiment [3] is described as follows: Inhibition of Mycobacterium tuberculosis DXR-catalyzed NADPH-dependent rearrangement and reduction of DXP to form MEP measured every 5 secs for 500 secs by spectrophotometric analysis.

Each structure is given as a SMILES string.

Turning to `CC(=O)N(O)CCC1c2ccccc2COP1(=O)O` (racemic), the MIC in experiment [1] was above 32 µg/mL. This compound also yielded an inhibition in experiment [2] of 12%.
Compound `CC(=O)N(O)CCC(c1ccccc1-c1cccs1)P(=O)(O)O` (racemic) had an MIC in experiment [1] above 32 µg/mL. In experiment [2], this compound had an inhibition of 30%.
Take `CC(=O)N(O)CCC(c1ccccc1C)P(=O)(O)O` (racemic): it took 205 µM to reach half-maximal inhibition in experiment [3] (IC50). For the same compound, the MIC in experiment [1] was above 32 µg/mL. The inhibition in experiment [2] came out at 55%.
For `CC(=O)N(O)CCC(c1ccccc1CO)P(=O)(O)O` (racemic), in experiment [3], the IC50 came out at 465 µM. In addition, in experiment [1], the MIC was above 32 µg/mL. The compound further showed an inhibition in experiment [2] of 36%.
In turn, `O=CN(O)CCCP(=O)(O)O` [FOSMIDOMYCIN] displayed an IC50 in experiment [3] of 0.08 µM. In other words, the double-digit nanomolar range.
Compound `CCOP(=O)(O)C(CCNC(C)=O)c1ccccc1-c1cccnc1` (racemic) yielded an MIC in experiment [1] above 32 µg/mL. The compound also came in with an inhibition in experiment [2] of 20%.
`CC(=O)N(O)CCC(c1ccccc1)P(=O)(O)O` (racemic) had an IC50 in experiment [3] of 7.4 µM. In experiment [1], this compound registered an MIC above 32 µg/mL. The compound also displayed an inhibition in experiment [2] of 92%.
The matching figures for `O=CN(O)CCC(c1ccccc1Br)P(=O)(O)O` (racemic): 5.6 µM, above 32 µg/mL and 93%.
In experiment [3], `CCOP(=O)(O)C(CCN(O)C(C)=O)c1ccc(Cl)c(Cl)c1` (racemic) came in with an IC50 of 22 µM.
In experiment [3], `CCOP(=O)(O)C(CCN(O)C=O)c1ccc(Cl)c(Cl)c1` (racemic) yielded an IC50 of 38 µM.
For the compound `CC(=O)N(O)CCC(c1ccccc1CCO)P(=O)(O)O` (racemic), in experiment [3], it took 150 µM to reach half-maximal inhibition (IC50). In experiment [1], the MIC is above 32 µg/mL. The compound also yielded an inhibition in experiment [2] of 35%.
In turn, `CCOP(=O)(OCC)C(CCN(O)C(C)=O)c1ccc(Cl)c(Cl)c1` (racemic) came in with an IC50 in experiment [3] above 100 µM.
In experiment [3], `CC(=O)N(O)CCC(c1ccccc1Br)P(=O)(O)O` (racemic) returned an IC50 of 210 µM. The MIC in experiment [1] was above 32 µg/mL. Further, the inhibition in experiment [2] came to 38%.
Regarding `CCOP(=O)(OCC)C(CCN(O)C=O)c1ccc(Cl)c(Cl)c1` (racemic), the IC50 in experiment [3] is above 100 µM.
In turn, `CC(=O)N(O)CCC(c1ccccc1C#N)P(=O)(O)O` (racemic) gave an MIC in experiment [1] above 32 µg/mL. Further, the inhibition in experiment [2] came out at 30%.
Consider `CC(=O)N(O)CCCP(=O)(O)O` [FR-900098], for which the IC50 in experiment [3] was found to be 0.16 µM.
As to `CC(=O)N(O)CCC(c1ccccc1-c1cccnc1)P(=O)(O)O` (racemic), in experiment [1], the MIC was above 32 µg/mL. Further, the inhibition in experiment [2] was found to be 20%.
In turn, `COCc1ccccc1C(CCN(O)C(C)=O)P(=O)(O)O` (racemic) yielded an MIC in experiment [1] above 32 µg/mL. In experiment [2], this compound came in with an inhibition of 30%.

What is called MIC is the lowest concentration found to suppress growth. Higher therefore signals a less susceptible organism. In general, inhibition refers to the percentage by which the read-out fell short of the control. Lower therefore signals a response near the control. In general, IC50 refers to the concentration that gives 50% inhibition.

For the origin of these results see ChEMBL document CHEMBL1800046, “Design, synthesis, and X-ray crystallographic studies of α-aryl substituted fosmidomycin analogues as inhibitors of Mycobacterium tuberculosis 1-deoxy-D-xylulose 5-phosphate reductoisomerase” (J Med Chem, 2011).
